Assay results from PMC3483131 (The Journal of Cell Biology, 2012).

What was measured:
[1] = tested on: BM collagen IV / MDA-MB-231 cells; assay: Native peritoneal basement membrane; type: cell-based, mouse (C57BL/6) BM; conditions: 3 d culture; GM6001 at 5 µM
Method in brief: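 Native basement membrane was made by stripping mesothelial cells from C57BL/6 mouse mesentery (1 N ammonium hydroxide) and mounting it on 6.5-mm Transwells. 5 × 10^4 MDA-MB-231 cells were seeded on top in DME/10% FBS, with medium below, and cultured 3 d. Samples were fixed in 4% formaldehyde, then stained on both sides for collagen IV (antibody 1:200), phalloidin and DAPI, and imaged by confocal. Read-out was total remaining collagen IV fluorescence; ≥3 independent experiments in duplicate.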

MDA-MB-231 cells = conditions: CIA; ref Yu and Machesky, 2012; cited from earlier work
[2] = tested on: mCherry-MT1-MMP in MDA-MB-231 cells; assay: FRAP of mCherry-MT1-MMP at plasma membrane of cells in CIA; type: cell-based; conditions: invasive pseudopods in Matrigel (CIA); LatA at 2 µM
Method in brief: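 mCherry-MT1-MMP expressed in MDA-MB-231 cells by nucleofection; cells kept at 37°C, 5% CO2. Photobleaching was done on the plasma membrane of invasive pseudopods in Matrigel and compared with other cell-surface regions, such as the membrane next to the nucleus. Fluorescence recovery gave MT1-MMP mobility.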

[3] = tested on: GFP-actin in MDA-MB-231 cells; assay: FRAP of GFP-actin in invasive pseudopods; type: cell-based; conditions: 2 µM LatA, invasive pseudopod, FRAP 90 s
[4] = target: actin (F-actin) in invasive pseudopods of MDA-MB-231 cells (human (endogenous in MDA-MB-231)) (UniProt P60709); assay: FRET or BRET

CNC(=O)[C@H](Cc1c[nH]c2ccccc12)NC(=O)[C@@H](CC(=O)NO)CC(C)C [GM6001]
degradation and remodeling of BM collagen IV [1]: significantly blocked
reduction of migration speed (MDA-MB-231 cells): 30–50%

C/C1=C/C(=O)O[C@@H]2C[C@@H](CC[C@H](C)/C=C\C=C\CC1)O[C@@](O)([C@@H]1CSC(=O)N1)C2 [Latrunculin A]
mobility of MT1-MMP in pseudopods [2]: mCherry-MT1-MMP became more mobile
GFP-actin exchange [3]: GFP-actin exchanged much faster

MT1-MMP-GFP (from UniProt P50281 112-582) (natural protein)
donor fluorescence lifetime with acceptor (FLIM-FRET) [4]: 2.25 ns
shift in the donor fluorescence lifetime (FLIM-FRET) [4]: 150 ps
